Holding throughout (type): functional
The subject of assay [1] is Escherichia coli. Briefly: Antibacterial activity against Escherichia coli DH5alpha carrying ampC gene of Acinetobacter genomosp. 3 isolate 65 by Etest method. In a few lines: (§1)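 E. coli DH5α expressing the AG3 isolate ampC gene, PCR-amplified (high-fidelity system, 28 cycles) and cloned into BamHI/HindIII sites of pBGS18 (kanamycin marker) under the CTX-M-14 β-lactamase promoter. Grown at 37°C in LB, with kanamycin 50 µg/ml when needed. β-Lactam MICs determined by Etest per the manufacturer's instructions.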

Assay [2] concerns Escherichia coli. In words: Antibacterial activity against Escherichia coli DH5alpha carrying ampC gene of Acinetobacter genomosp. 3 isolate 103 by Etest method. In a few lines: as §1
Assay [3] has as its system Escherichia coli. In words: Antibacterial activity against Escherichia coli DH5alpha carrying ampC gene of Acinetobacter genomosp. 3 isolate 56 by Etest method. In a few lines:
as §1

The test system of assay [4] is Acinetobacter pittii. Briefly: Antibacterial activity against Acinetobacter genomosp. 3 isolate 195 by Etest method. In a few lines: (§2)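 MICs for AG3 clinical isolates were read by Etest following the manufacturer's instructions. Isolates were stored at –80°C in 10% Brucella glycerol broth before testing.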
Assay [5] has as its system Acinetobacter pittii. In words: Antibacterial activity against Acinetobacter genomosp. 3 isolate 20 by Etest method. In a few lines: as §2
The test system of assay [6] is Acinetobacter pittii. Briefly: Antibacterial activity against Acinetobacter genomosp. 3 isolate 56 by Etest method. The essentials: as §2
Assay [7] has as its system Acinetobacter pittii. Briefly: Antibacterial activity against Acinetobacter genomosp. 3 isolate 14 by Etest method. The essentials:
as §2

In assay [8] the test system is Escherichia coli. Briefly: Antibacterial activity against Escherichia coli DH5alpha carrying ampC gene of Acinetobacter genomosp. 3 isolate 20 by Etest method. In a few lines:
as §1

The subject of assay [9] is Escherichia coli. Briefly: Antibacterial activity against Escherichia coli DH5alpha carrying ampC gene of Acinetobacter genomosp. 3 isolate 109 by Etest method. In a few lines: as §1
The subject of assay [10] is Escherichia coli. In words: Antibacterial activity against Escherichia coli DH5alpha carrying ampC gene of Acinetobacter genomosp. 3 isolate 195 by Etest method. In a few lines: as §1
The test system of assay [11] is Escherichia coli. Briefly: Antibacterial activity against Escherichia coli DH5alpha carrying ampC gene of Acinetobacter genomosp. 3 isolate 14 by Etest method. In a few lines: as §1
The subject of assay [12] is Acinetobacter pittii. In words: Antibacterial activity against Acinetobacter genomosp. 3 isolate 69 by Etest method. In a few lines:
as §2

Assay [13] has as its system Acinetobacter pittii. In words: Antibacterial activity against Acinetobacter genomosp. 3 isolate 60 by Etest method. In a few lines:
as §2

Assay [14] concerns Acinetobacter pittii. Briefly: Antibacterial activity against Acinetobacter genomosp. 3 isolate 109 by Etest method. The essentials:
as §2

In assay [15] the test system is Escherichia coli. Briefly: Antibacterial activity against Escherichia coli DH5alpha by Etest method. The essentials: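 E. coli DH5α host strain, grown at 37°C in LB medium. MICs of β-lactams determined by Etest following the manufacturer's instructions.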
Assay [16] concerns Acinetobacter pittii. In words: Antibacterial activity against Acinetobacter genomosp. 3 isolate 90 by Etest method. The essentials: as §2
Assay [17] deals with Acinetobacter pittii. Briefly: Antibacterial activity against Acinetobacter genomosp. 3 isolate 65 by Etest method. The essentials:
as §2

Assay [18] concerns Acinetobacter pittii. Briefly: Antibacterial activity against Acinetobacter genomosp. 3 isolate 67 by Etest method. The essentials:
as §2

Assay [19] concerns Escherichia coli. In words: Antibacterial activity against Escherichia coli DH5alpha carrying ampC gene of Acinetobacter genomosp. 3 isolate 69 by Etest method. The essentials:
as §1

Assay [20] deals with Acinetobacter pittii. In words: Antibacterial activity against Acinetobacter genomosp. 3 isolate 128 by Etest method. The essentials:
as §2

Assay [21] has as its system Acinetobacter pittii. Briefly: Antibacterial activity against Acinetobacter genomosp. 3 isolate 103 by Etest method. In a few lines: as §2
In assay [22] the test system is Acinetobacter pittii. Briefly: Antibacterial activity against Acinetobacter genomosp. 3 isolate 52 by Etest method. In a few lines: as §2
The test system of assay [23] is Acinetobacter pittii. In words: Antibacterial activity against Acinetobacter genomosp. 3 isolate 243 by Etest method. The essentials: as §2
In assay [24] the test system is Acinetobacter pittii. In words: Antibacterial activity against Acinetobacter genomosp. 3 isolate 21 by Etest method. In a few lines: as §2

Values after ≈ are worked out from the molar mass of the structure shown. Residues, ends and D or L forms follow the SMILES beside them. *: point of attachment. βNA = c1ccc2cc(N*)ccc2c1

Regarding `CO/N=C(\C(=O)N[C@@H]1C(=O)N2C(C(=O)O)=C(COC(N)=O)CS[C@H]12)c1ccco1` [CEFUROXIME], the minimum inhibitory concentration (MIC) in [1] is 4 µg/mL (≈ 9.43 µM); in [2], 64 µg/mL (≈ 151 µM); in assay [3], 48 µg/mL (≈ 113 µM); in assay [4], 64 µg/mL (≈ 151 µM); in assay [5], 48 µg/mL (≈ 113 µM); in assay [6], 16 µg/mL (≈ 37.7 µM). The minimum inhibitory concentration (MIC) in assay [7] was 32 µg/mL (≈ 75.4 µM); in assay [8], 96 µg/mL (≈ 226 µM); in [9], 32 µg/mL (≈ 75.4 µM); in assay [10] it was 48 µg/mL (≈ 113 µM); in [11] it was 64 µg/mL (≈ 151 µM); in assay [12], 32 µg/mL (≈ 75.4 µM). Moreover, the MIC in assay [13] was 64 µg/mL (≈ 151 µM); in [14] it was 32 µg/mL (≈ 75.4 µM); in assay [15], 1.5 µg/mL (≈ 3.53 µM); in assay [16] it was 16 µg/mL (≈ 37.7 µM); in assay [17] it was 24 µg/mL (≈ 56.6 µM); in assay [18], 48 µg/mL (≈ 113 µM). In addition, the minimal inhibitory concentration (MIC) in [19] amounted to 32 µg/mL (≈ 75.4 µM); in [20], 32 µg/mL (≈ 75.4 µM); in assay [21], 48 µg/mL (≈ 113 µM); in [22], 32 µg/mL (≈ 75.4 µM); in assay [23], 32 µg/mL (≈ 75.4 µM); in [24] it was 48 µg/mL (≈ 113 µM).

With `Cl.Cl.N=C(N)NCCC[C@H](NC(=O)[C@@H](N)Cc1ccccc1)C(=O)Nc1ccc2ccccc2c1` (H-Phe-Arg-βNA), the MIC in [4] is 400 µg/mL; in assay [5], > 400 µg/mL; in assay [6], > 400 µg/mL; in assay [7] it was > 400 µg/mL; in assay [12] it was 400 µg/mL; in assay [13], 400 µg/mL. Moreover, the MIC was 400 µg/mL in assay [14]; > 400 µg/mL in assay [16]; > 400 µg/mL in assay [17]; 400 µg/mL in assay [18]; 400 µg/mL in assay [20]; 400 µg/mL in assay [21]. Also, the MIC is 400 µg/mL in assay [22], > 400 µg/mL in assay [23] and > 400 µg/mL in [24].

Regarding `CC1(C)S[C@@H]2[C@H](NC(=O)[C@H](N)c3ccccc3)C(=O)N2[C@H]1C(=O)O` [AMPICILLIN], the minimum inhibitory concentration (MIC) in assay [1] is 32 µg/mL (≈ 91.6 µM); in [2], 128 µg/mL (≈ 366 µM); in [3] it was 96 µg/mL (≈ 275 µM); in [5], > 256 µg/mL; in assay [8], 96 µg/mL (≈ 275 µM); in assay [9], 64 µg/mL (≈ 183 µM). Also, the MIC in assay [10] was 96 µg/mL (≈ 275 µM); in [11] it was 128 µg/mL (≈ 366 µM); in assay [15], 3 µg/mL (≈ 8.59 µM); in assay [19] it was 96 µg/mL (≈ 275 µM); in [21], > 256 µg/mL.

With `CC(C)(O/N=C(\C(=O)N[C@@H]1C(=O)N2C(C(=O)[O-])=C(C[n+]3ccccc3)CS[C@H]12)c1csc(N)n1)C(=O)O` [CEFTAZIDIME], the minimum inhibitory concentration (MIC) worked out at 0.25 µg/mL (≈ 0.457 µM) in assay [1]; 0.5 µg/mL (≈ 0.915 µM) in assay [2]; 0.25 µg/mL (≈ 0.457 µM) in assay [3]; 4 µg/mL (≈ 7.32 µM) in assay [4]; 4 µg/mL (≈ 7.32 µM) in assay [5]; 1.5 µg/mL (≈ 2.74 µM) in [6]. Besides, the MIC in [7] is 3 µg/mL (≈ 5.49 µM); in assay [8], 0.75 µg/mL (≈ 1.37 µM); in assay [9], 0.19 µg/mL (≈ 0.348 µM); in [10] it was 0.5 µg/mL (≈ 0.915 µM); in [11], 0.38 µg/mL (≈ 0.695 µM); in [12], 4 µg/mL (≈ 7.32 µM). In addition, the MIC was 3 µg/mL (≈ 5.49 µM) in [13]; 3 µg/mL (≈ 5.49 µM) in assay [14]; 0.19 µg/mL (≈ 0.348 µM) in [15]; 6 µg/mL (≈ 11 µM) in assay [16]; 4 µg/mL (≈ 7.32 µM) in [17]; 3 µg/mL (≈ 5.49 µM) in [18]. For the same compound, the minimal inhibitory concentration (MIC) in assay [19] stood at 0.19 µg/mL (≈ 0.348 µM); in assay [20] it was 3 µg/mL (≈ 5.49 µM); in [21] it was 4 µg/mL (≈ 7.32 µM); in assay [22], 3 µg/mL (≈ 5.49 µM); in assay [23] it was 4 µg/mL (≈ 7.32 µM); in assay [24], 6 µg/mL (≈ 11 µM).

A word on the MIC: it is the smallest concentration in the dilution series that meets the test's criterion for growth inhibition. A low value points to a more susceptible organism.
